Data: ChEMBL document CHEMBL1137547, “Synthesis and antifungal activities of novel 2-aminotetralin derivatives” (2007)
≈ marks a conversion by molar mass, not a printed value.

Columns and labels:
Assay type in all cases: functional
Candida albicans [1] = experiment: Antifungal activity against fluconazole-resistant Candida albicans 01010 after 24 hrs
In short: (§1)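 Broth serial dilution MIC per NCCLS in 96-well format; medium RPMI 1640 buffered with 0.165 M MOPS; compounds dissolved in DMSO and serially diluted in medium; clinical C. albicans isolates incubated at 35 °C, read at 24 h; MIC = lowest concentration giving turbidity […] inhibition relative to growth control; fluconazole and I-6 as control drugs.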

Fonsecaea compacta = experiment: Antifungal activity against Fonsecaea compacta
In short: (§2)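 NCCLS broth serial dilution in RPMI 1640 buffered with 0.165 M MOPS. Compounds were dissolved in DMSO and serially diluted in medium. Strains came from ATCC or clinical isolates. The growth MIC for filamentous fungi was read at 7 d, taken as the lowest concentration giving ≥80% turbidity inhibition versus the growth control.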

Candida parapsilosis = experiment: Antifungal activity against Candida parapsilosis after 24 hrs; conditions: Lodderomyces parapsilosis
In short: (§3)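 Candida yeasts were tested by NCCLS microdilution in RPMI 1640 buffered with 0.165 M MOPS and incubated at 35 °C. Compounds were dissolved in DMSO and serially diluted in medium. Isolates came from ATCC or the clinic. The MIC was read at 24 h as the lowest concentration achieving ≥80% growth inhibition versus the control.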

Trichophyton rubrum = experiment: Antifungal activity against Trichophyton rubrum
In short: (§4)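 Dermatophytes were tested by NCCLS serial dilution in RPMI 1640 with 0.165 M MOPS and incubated at 28 °C. Compounds were dissolved in DMSO and diluted in medium. Strains came from ATCC or clinical isolates. The MIC was read at 7 d as the lowest concentration reducing turbidity by ≥80% relative to the drug-free control.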

Microsporum = experiment: Antifungal activity against Microsporum gypseum; in short: as §4
Candida albicans [2] = experiment: Antifungal activity against fluconazole-resistant Candida albicans 0511655 after 24 hrs; in short: as §1
Candida albicans [3] = experiment: Antifungal activity against Candida albicans after 24 hrs; in short: as §3
Cryptococcus neoformans = experiment: Antifungal activity against Cryptococcus neoformans after 72 hrs
In short: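 Cryptococcus neoformans was tested by NCCLS serial dilution in MOPS-buffered (0.165 M) RPMI 1640 at 35 °C. Compounds were dissolved in DMSO and diluted in medium. The MIC was read at 72 h as the lowest concentration giving turbidity inhibition of ≥80% relative to the growth control.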

Candida albicans [4] = experiment: Antifungal activity against fluconazole-resistant Candida albicans 18 after 24 hrs; in short: as §1
Aspergillus fumigatus = experiment: Antifungal activity against Aspergillus fumigatus; in short: as §2
Candida albicans [5] = experiment: Antifungal activity against fluconazole-resistant Candida albicans 25 after 24 hrs; in short: as §1

Row | Structure (SMILES) | MIC (Candida albicans [1]) [µM] | MIC (Fonsecaea compacta) [µM] | MIC (Candida parapsilosis) [µM] | MIC (Trichophyton rubrum) [µM] | MIC (Microsporum) [µM] | MIC (Candida albicans [2]) [µM] | MIC (Candida albicans [3]) [µM] | MIC (Cryptococcus neoformans) [µM] | MIC (Candida albicans [4]) [µM] | MIC (Aspergillus fumigatus) [µM] | MIC (Candida albicans [5]) [µM]
1 | CCCCCCCCNC1CCc2cc(OC)ccc2C1 (configuration not stated) | 16 (≈ 4.63 µg/mL) | 8 (≈ 2.32 µg/mL) | 16 (≈ 4.63 µg/mL) | 8 (≈ 2.32 µg/mL) | 8 (≈ 2.32 µg/mL) | 8 (≈ 2.32 µg/mL) | 0.0625 (≈ 0.0181 µg/mL) | 16 (≈ 4.63 µg/mL) | 8 (≈ 2.32 µg/mL) | > 64 | 8 (≈ 2.32 µg/mL)
2 | CCCCCCCCNC1CCc2cc(O)ccc2C1 (configuration not stated) | 4 (≈ 1.1 µg/mL) | 2 (≈ 0.551 µg/mL) | 16 (≈ 4.41 µg/mL) | 4 (≈ 1.1 µg/mL) | 16 (≈ 4.41 µg/mL) | 4 (≈ 1.1 µg/mL) | 0.0625 (≈ 0.0172 µg/mL) | 8 (≈ 2.2 µg/mL) | 4 (≈ 1.1 µg/mL) | > 64 | 2 (≈ 0.551 µg/mL)
3 | CCCCCCCCCNC1CCc2c(cccc2OC)C1 (configuration not stated) | 16 (≈ 4.86 µg/mL) | 0.5 (≈ 0.152 µg/mL) | 0.5 (≈ 0.152 µg/mL) | 2 (≈ 0.607 µg/mL) | 4 (≈ 1.21 µg/mL) | 16 (≈ 4.86 µg/mL) | 0.0625 (≈ 0.019 µg/mL) | 2 (≈ 0.607 µg/mL) | 16 (≈ 4.86 µg/mL) | 8 (≈ 2.43 µg/mL) | 8 (≈ 2.43 µg/mL)
4 | CCCCCCCCCNC1CCc2cc(O)ccc2C1 (configuration not stated) | 4 (≈ 1.16 µg/mL) | 1 (≈ 0.289 µg/mL) | 4 (≈ 1.16 µg/mL) | 1 (≈ 0.289 µg/mL) | 0.5 (≈ 0.145 µg/mL) | 4 (≈ 1.16 µg/mL) | 0.0625 (≈ 0.0181 µg/mL) | 0.5 (≈ 0.145 µg/mL) | 4 (≈ 1.16 µg/mL) | 32 (≈ 9.26 µg/mL) | 2 (≈ 0.579 µg/mL)
5 | CCCCCCCCCCNC1CCc2cc(O)ccc2C1 (configuration not stated) | 4 (≈ 1.21 µg/mL) | 0.25 (≈ 0.0759 µg/mL) | 2 (≈ 0.607 µg/mL) | 0.0625 (≈ 0.019 µg/mL) | 8 (≈ 2.43 µg/mL) | 2 (≈ 0.607 µg/mL) | 0.0625 (≈ 0.019 µg/mL) | 1 (≈ 0.303 µg/mL) | 2 (≈ 0.607 µg/mL) | 16 (≈ 4.86 µg/mL) | 2 (≈ 0.607 µg/mL)
6 | CCCCCCCCCCNC1CCc2cccc(O)c2C1 (configuration not stated) | 16 (≈ 4.86 µg/mL) | 64 (≈ 19.4 µg/mL) | 16 (≈ 4.86 µg/mL) | 8 (≈ 2.43 µg/mL) | > 64 | 16 (≈ 4.86 µg/mL) | 0.0625 (≈ 0.019 µg/mL) | 16 (≈ 4.86 µg/mL) | 16 (≈ 4.86 µg/mL) | – | 4 (≈ 1.21 µg/mL)
7 | CCCCCCCCCCNC1CCc2ccc(OC)cc2C1 (configuration not stated) | 4 (≈ 1.27 µg/mL) | 1 (≈ 0.318 µg/mL) | 0.25 (≈ 0.0794 µg/mL) | 1 (≈ 0.318 µg/mL) | 2 (≈ 0.635 µg/mL) | 4 (≈ 1.27 µg/mL) | 0.0625 (≈ 0.0198 µg/mL) | 1 (≈ 0.318 µg/mL) | 4 (≈ 1.27 µg/mL) | 16 (≈ 5.08 µg/mL) | 2 (≈ 0.635 µg/mL)
8 | CCCCCCCCCCNC1CCc2c(O)cccc2C1 (configuration not stated) | 16 (≈ 4.86 µg/mL) | 1 (≈ 0.303 µg/mL) | 32 (≈ 9.71 µg/mL) | 4 (≈ 1.21 µg/mL) | 1 (≈ 0.303 µg/mL) | 32 (≈ 9.71 µg/mL) | 0.0312 (≈ 0.00948 µg/mL) | 1 (≈ 0.303 µg/mL) | 32 (≈ 9.71 µg/mL) | > 64 | 32 (≈ 9.71 µg/mL)
